ERAP1 inh: ERAP1 (human) enzyme inhibition; Q9NZ08; recombinant ERAP1, Leu-AMC fluorescence, 60 min; inhibition, % at 10.7 µM; 0.15% of 340,000 active; AID 652197;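 active means mean replicate inhibition of at least 30%, or all replicates individually reaching that 30% level; inactive means mean below 30% and not every replicate reaching it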
CAL PDZ FP-1: inhibitors of human CAL PDZ peptide binding. inhibition, % at 24.9 µM. 0.92% of 300,000 active. purified CAL PDZ, TMR-peptide fluorescence polarization, 1 h. Q9HD26;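 active means mean inhibition of at least 30% with at least half of replicates also reaching 30%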
PDI inh: blocks human protein disulfide isomerase activity; P07237; inhibition, % at 10 µM; 0.052% of 350,000 active; PDI insulin aggregation turbidity, A650, 90 min;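 active means mean inhibition across replicates of 30% or more, whatever share of single replicates reach that level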
Rin1-Abl PPI inh: human Rin1-Abl interaction inhibition; P00519+Q13671; TR-FRET Rin1/Abl binding, biochemical; inhibition, % at 7.35 µM; 0.4% of 360,000 active; AID 588664; in the data active means inhibition above about 5%, passing the limit was not always enough
CAL PDZ FP-2: human CAL PDZ-peptide interaction inhibition. Q9HD26. purified CAL PDZ, TMR-peptide fluorescence polarization, 1 h. inhibition, % at 20 µM. 0.02% of 330,000 active. AID 504414;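 active means highest replicate inhibition of at least 40%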
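Control set: unlabelled peptide and DMSO controls / Material: purified CerCALP PDZ construct / Timing: 1 h incubation at room temperature before polarization reading / Doses: 20 µM, one dose / Detection: fluorescence polarization (mP)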
ERp5 inh: inhibitors of human ERp5 | ERp5 insulin aggregation, absorbance 650 nm, 90 min | AID 651711 | 0.05% of 350,000 active | Q15084 | inhibition, % at 9.99 µM;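 active means mean replicate inhibition above about 25%, with every replicate also reaching it, limit read from the data, passing the limit was not always enough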
A number is an active result; n = inactive; x = not tested or not shown; + = active, no number; ! = not confirmed by another sample. Only some compounds are listed: those with a hit (about 1.1% of all), similar ones and a draw of the others.

SMILES	ERAP1 inh	CAL PDZ FP-1	PDI inh	Rin1-Abl PPI inh	CAL PDZ FP-2	ERp5 inh
O=C(Nc1nc2c(Br)cc(Br)cc2c(=O)s1)C1CCC1	n	36.6	n	n	n	n
O=S(=O)(c1ccccc1)n1ccc2ccccc21	x	47	n	n	n	x
CN1C(=O)/C(=C\c2ccc(OC(=O)c3ccco3)cc2)SC1=S	n	56.8	n	n	n	n
Cn1cc(/C=C/c2cc[n+](C)cc2)c2cc(F)ccc21	66.3	n	n	n	n	n
C[C@@H]1CN([C@@H](C)CO)C(=O)c2cc(/C=C/c3ccccc3)cnc2O[C@@H]1CN(C)C(=O)C1CCCCC1	n	x	x	x	x	n
CCC(=O)N1CC2(C1)[C@@H](c1ccc(-c3cccc(F)c3)cc1)[C@@H](CO)N2CC1CC1	n	x	x	x	x	n
CN(C)C(=O)C[C@@H]1C[C@@H]2c3cc(NC(=O)C4CCOCC4)ccc3O[C@@H]2[C@H](CO)O1	n	x	x	x	x	n
O=C(N=C1SC2CS(=O)(=O)CC2N1c1cccc(F)c1)C1CC1 (centres undefined)	n	61.8	n	n	n	n
CNC[C@@H]1Oc2ccc(N(C)C)cc2C(=O)N([C@@H](C)CO)C[C@H]1C	n	x	x	x	x	n
COc1cc(C(=O)NNC(=O)c2ccc3c(c2)OCCO3)cc(OC)c1OC	n	92	n	n	n	n
C/C(=N\N=C1\NC(=O)C(CC(=O)NCc2ccccc2)S1)C(C)C (centres undefined)	n	n	n	n	n	n
Cc1nonc1CN(C)C(=O)c1cc(COc2ccc(F)cc2Cl)on1	n	n	n	n	n	n
NS(=O)(=O)c1ccc(CNC(=S)NCc2ccc(Cl)cc2)cc1	x	n	n	n	n	x
COc1ccccc1NC(=O)N[C@@H]1CC[C@@H](CCn2cc(-c3cccnc3)nn2)O[C@@H]1CO	n	x	x	x	x	n
O=C(CCC1CCCN(C(=O)c2ccccc2Cl)C1)N1CCN(c2ccccn2)CC1 (centres undefined)	n	n	n	n	n	n
COc1ccc2c3c(n(C)c2c1)[C@@H](CO)N(C)CC31CCN(C(=O)C2CCC2)CC1	n	x	x	x	x	n
CCOC(=O)c1cc(C#N)c(N2CCN(C(=O)c3ccccc3)CC2)nc1C(F)(F)F	n	n	n	n	n	n
CCCNc1nc2nc3ccccn3c(=O)c2cc1C(=O)NCCN1CCOCC1	58	n	n	n	n	n
COc1cc(/C=C2/SC(=S)N(CC(=O)O)C2=O)ccc1OC(=O)c1ccco1	55.7	n	n	n	n	n
O=C1CN(Cc2ccccc2)C[C@@H]2[C@@H](c3ccc(-c4ccccc4F)cc3)[C@H](CO)N12	n	x	x	x	x	n
O=C(C[C@@H]1C=C[C@@H](NC(=O)Nc2ccccc2F)[C@@H](CO)O1)NCc1ccc(F)cc1	n	x	x	x	x	n
Cc1ccc2cc3c(N)c(C(=O)N4CCOCC4)sc3nc2c1	x	53	n	n	n	x
O=C(CN1C(=O)NC(c2ccc(F)cc2)C1=O)NC1CCCCC1 (centres undefined)	x	88.5	n	n	n	x
O=S(=O)(c1ccccc1)N1N=C(c2ccc(O)cc2)CC1c1ccco1 (centres undefined)	n	x	38	n	n	n
COc1ccc(CNc2nc3nc(-c4ccccc4)cc(=O)n3[nH]2)cc1OC	x	40	n	n	n	x
SMILES	ERAP1 inh	CAL PDZ FP-1	PDI inh	Rin1-Abl PPI inh	CAL PDZ FP-2	ERp5 inh
O=C(N/N=C/c1ccoc1)c1ccccc1Br	n	39	n	n	n	n
O=C(O)CSc1nc2c(c(C(F)(F)F)n1)CCCC2	n	78!	n	n	n	n
COc1cccc(CN(c2ccc3c(c2)CCC3)S(=O)(=O)c2ccc(-n3cnnn3)c(OC)c2)c1	x	42.4	n	n	n	x
Cc1ccc(NC(=O)CCc2c(C)nn(-c3ccc(N4CCCCC4)nn3)c2C)cc1F	n	n	n	n	n	x
CN1CCN(CC(=O)Nc2ccc(S(=O)(=O)N(C)C)cc2)CC1	n	n	n	n	n	n
C#CCOCCOCCOCCNc1nc(N2CCN(C(=O)CCCCCCCCCCNC(=O)[C@H](CCCCN)n3cc(CCO)nn3)CC2)nc(N2CCN(C(=O)CCCCCCCCCCNC(=O)[C@H](CCCN=C(N)N)n3cc(C[C@@H](C)CC)nn3)CC2)n1	x	n	n	22	n	x
C[C@H](CO)N1C[C@H](C)[C@H](CN(C)C(=O)Nc2ccccc2)Oc2ccc(NC(=O)Cc3ccccc3)cc2CC1=O	n	x	x	x	x	n
CC=Cc1ccc2n(c1=O)C[C@H]1[C@H](CO)[C@@H](C(=O)NCCc3cn(C)cn3)[C@@H]2N1C(=O)C1CCCC1 (mixture of isomers)	x	x	x	x	x	n
Cc1noc(C)c1NC(=O)N(C)C[C@H]1Oc2ccc(N(C)C)cc2CC(=O)N([C@@H](C)CO)C[C@H]1C	n	x	x	x	x	n
CCOc1cc(/C=N/NC(=O)c2ccncc2)cc(Cl)c1OS(C)(=O)=O	n	54	n	n	n	n
O=C(OCC(=O)N1CCCC1)c1cncc(Br)c1	x	n	n	n	x	x
Cc1csc(SCC(=O)Nc2ccc3[nH]c(=O)[nH]c3c2)n1	n	106	n	n	n	n
CN1C(=O)/C(=C/c2ccc(OC(=O)c3ccco3)cc2)SC1=S	n	+	n	n	n	n
CO[C@H]1CN(C)C(=O)c2cc(NC(=O)c3nc4ccccc4s3)ccc2OC[C@H](C)N(Cc2cccnc2)C[C@H]1C	n	x	x	x	x	n
CN1CCN(C(=O)C[C@H]2CC[C@@H](NC(=O)Cc3ccccn3)[C@@H](CO)O2)CC1	n	x	x	x	x	n
COc1ccc(S(=O)(=O)N(C)C[C@H]2OCCCC[C@@H](C)Oc3ccc(NS(=O)(=O)c4c(C)noc4C)cc3C(=O)N([C@H](C)CO)C[C@H]2C)cc1	n	x	x	x	x	n
COc1ccccc1N=Nc1c(C)[nH]n(-c2ccccc2)c1=O	n	n	n	n	n	n
Nc1nc(C2CCCN2S(=O)(=O)c2ccc(Cl)cc2)cs1 (centres undefined)	x	46	n	n	n	x
CN1C2=NCCN2C(=O)c2cc(Cl)ccc21	110.9	n	n	n	n	n
CN(CC(=O)Nc1ccccc1C(F)(F)F)C(=O)CSc1nnnn1C	n	n	n	n	n	n
Cn1c(=O)c(=O)n(C)c2cc(N3CCOCC3)c(NS(=O)(=O)c3ccc(Br)cc3)cc21	n	n	n	n	n	n
O=C(c1ccccc1)N1CC2(C1)[C@@H](c1ccccc1)[C@H](CO)N2C(=O)CC1CC1	n	x	x	x	x	n
COc1ccc(-c2nnc(SCC(=O)O)n2Cc2ccccc2)cc1	n	56.7	n	n	n	n
CC(C)CC#Cc1ccc2c(c1)O[C@@H](CN(C)C(=O)CC1CC1)[C@@H](C)CN([C@H](C)CO)S2(=O)=O	n	x	x	x	x	n
Cc1ccccc1NC(=O)C(=O)NNC(=O)COc1ccc2ccccc2c1	n	39	n	n	n	n
Cc1cc(C)c(/C=N/NC(=O)c2nnn(-c3nonc3N)c2CN2CCC(C)CC2)c(C)c1	n	37.7	n	n	n	n
CN(C)S(=O)(=O)c1ccc(C(=O)NCC[N+]2(C)CCCCCC2)o1	41	n	n	n	n	n
CN(C)Cc1c(C(=O)N/N=C/c2ccc(OCc3c(F)cccc3Cl)cc2)nnn1-c1nonc1N	n	76.6	n	n	n	n
